Data: ChEMBL document CHEMBL3632544, “Acyl dihydropyrazolo[1,5-a]pyrimidinones as metabotropic glutamate receptor 5 positive allosteric modulators” (Bioorg Med Chem Lett, 2015)

What was measured:
[1] = target: T1, Metabotropic glutamate receptor 5 (Homo sapiens, UniProt P41594); test: Positive allosteric modulation of human mGlu5 expressed in HEK293 cells assessed as calcium mobilization; type: functional, cell-based
How it was run: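 Calcium mobilization read-out in HEK293 cells stably expressing human mGlu5; PAM EC50 and efficacy as % of maximal glutamate response. Mean±SEM of three or more independent determinations, each in triplicate.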
Target sequence in this assay (P41594 whole entry): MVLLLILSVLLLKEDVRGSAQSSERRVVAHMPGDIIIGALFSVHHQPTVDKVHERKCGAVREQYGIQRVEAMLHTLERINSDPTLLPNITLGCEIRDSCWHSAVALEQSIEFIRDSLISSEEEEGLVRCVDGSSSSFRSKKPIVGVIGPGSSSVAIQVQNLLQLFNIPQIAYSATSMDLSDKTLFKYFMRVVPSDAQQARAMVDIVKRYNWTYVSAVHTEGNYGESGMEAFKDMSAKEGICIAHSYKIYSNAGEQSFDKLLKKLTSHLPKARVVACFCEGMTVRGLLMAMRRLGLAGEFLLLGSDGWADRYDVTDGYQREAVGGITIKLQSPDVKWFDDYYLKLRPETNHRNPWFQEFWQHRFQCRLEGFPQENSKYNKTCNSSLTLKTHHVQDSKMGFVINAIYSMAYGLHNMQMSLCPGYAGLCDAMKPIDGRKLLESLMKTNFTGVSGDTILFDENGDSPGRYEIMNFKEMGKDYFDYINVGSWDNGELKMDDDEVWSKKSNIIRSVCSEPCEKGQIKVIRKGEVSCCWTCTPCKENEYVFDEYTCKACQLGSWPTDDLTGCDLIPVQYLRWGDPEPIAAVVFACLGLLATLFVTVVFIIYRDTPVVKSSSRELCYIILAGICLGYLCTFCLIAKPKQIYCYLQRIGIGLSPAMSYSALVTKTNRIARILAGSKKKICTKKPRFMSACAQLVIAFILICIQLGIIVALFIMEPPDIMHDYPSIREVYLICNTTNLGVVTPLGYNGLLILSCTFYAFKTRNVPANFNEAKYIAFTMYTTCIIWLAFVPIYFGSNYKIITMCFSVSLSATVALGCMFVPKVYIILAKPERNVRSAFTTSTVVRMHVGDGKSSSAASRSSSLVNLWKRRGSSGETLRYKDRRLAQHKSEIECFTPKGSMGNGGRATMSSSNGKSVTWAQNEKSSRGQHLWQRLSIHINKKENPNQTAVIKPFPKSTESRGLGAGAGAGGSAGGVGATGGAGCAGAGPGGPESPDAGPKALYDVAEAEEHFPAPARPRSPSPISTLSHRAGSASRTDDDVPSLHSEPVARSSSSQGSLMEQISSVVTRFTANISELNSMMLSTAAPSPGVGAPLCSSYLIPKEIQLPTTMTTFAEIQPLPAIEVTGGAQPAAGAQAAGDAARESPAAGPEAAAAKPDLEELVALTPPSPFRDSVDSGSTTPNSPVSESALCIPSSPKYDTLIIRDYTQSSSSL

[2] = target: T1, Metabotropic glutamate receptor 5; test: Positive allosteric modulation of human mGlu5 expressed in HEK293 cells assessed as calcium mobilization relative to glutamate; type: functional, cell-based
How it was run: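 Calcium mobilization in HEK293 cells expressing human mGlu5, reported as EC50 and % Glu Max. Mean±SEM of three or more independent determinations, each run in triplicate.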
Target sequence in this assay (P41594 21-1212 limits assumed): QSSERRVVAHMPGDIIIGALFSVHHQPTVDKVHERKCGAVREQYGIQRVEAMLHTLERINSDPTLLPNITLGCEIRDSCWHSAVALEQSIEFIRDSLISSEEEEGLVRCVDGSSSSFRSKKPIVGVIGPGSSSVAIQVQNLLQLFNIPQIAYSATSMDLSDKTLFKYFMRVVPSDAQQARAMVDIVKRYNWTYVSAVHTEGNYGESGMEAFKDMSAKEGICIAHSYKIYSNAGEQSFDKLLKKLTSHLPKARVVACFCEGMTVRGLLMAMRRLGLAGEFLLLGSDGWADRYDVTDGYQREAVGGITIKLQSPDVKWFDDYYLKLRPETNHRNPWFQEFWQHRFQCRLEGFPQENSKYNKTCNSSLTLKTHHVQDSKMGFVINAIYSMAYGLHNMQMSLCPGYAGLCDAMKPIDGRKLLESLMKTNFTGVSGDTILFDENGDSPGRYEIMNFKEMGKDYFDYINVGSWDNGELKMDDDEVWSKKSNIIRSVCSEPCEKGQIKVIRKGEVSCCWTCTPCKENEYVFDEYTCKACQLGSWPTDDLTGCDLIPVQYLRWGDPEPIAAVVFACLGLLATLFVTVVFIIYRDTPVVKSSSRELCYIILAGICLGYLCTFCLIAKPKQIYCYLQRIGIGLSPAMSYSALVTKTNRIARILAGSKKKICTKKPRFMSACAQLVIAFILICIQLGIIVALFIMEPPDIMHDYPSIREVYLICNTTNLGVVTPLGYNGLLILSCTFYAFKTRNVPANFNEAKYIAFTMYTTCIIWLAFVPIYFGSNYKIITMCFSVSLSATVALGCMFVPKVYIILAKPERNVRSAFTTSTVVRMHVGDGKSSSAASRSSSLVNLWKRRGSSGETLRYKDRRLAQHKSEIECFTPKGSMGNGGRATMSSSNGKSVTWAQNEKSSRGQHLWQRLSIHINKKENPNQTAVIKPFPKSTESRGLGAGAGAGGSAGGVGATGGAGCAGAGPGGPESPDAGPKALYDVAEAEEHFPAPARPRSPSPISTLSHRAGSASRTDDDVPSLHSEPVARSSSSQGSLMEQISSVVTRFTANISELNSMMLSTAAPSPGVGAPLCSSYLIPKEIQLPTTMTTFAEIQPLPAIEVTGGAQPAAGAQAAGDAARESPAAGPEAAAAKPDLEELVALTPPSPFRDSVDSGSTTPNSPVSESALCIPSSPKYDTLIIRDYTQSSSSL

[3] = Stability in beta cyclodextrin at pH 6 upto 5 days; type: physicochemical; settings: buffer, pH 6, 120 h
How it was run: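 Stability of the compound formulated at 4 mg/mL in 20% β-cyclodextrin vehicle, pH 6, monitored for up to five days; percent decomposition of the amide determined.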

[4] = system: Plasma; test: Fraction unbound in rat plasma; type: ADME, cell-free
How it was run: (§1)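 Plasma protein binding measured in human and rat plasma; readout is fraction unbound.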

[5] = Stability in simulated gastric fluid for 1 hr; type: physicochemical; settings: simulated gi fluid
How it was run: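 Incubation in simulated gastric fluid at 37 °C for 1 h; decomposition of the external amide assessed.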

[6] = system: Plasma; test: Stability in rat plasma after 4 hrs; type: ADME, cell-free
How it was run: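 Compound incubated in rat plasma at 37 °C for 4 h; stability assessed.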

[7] = Plasma clearance in Sprague-Dawley rat at 0.2 mg/kg, iv; type: ADME, organism-based
[8] = system: Plasma; test: Fraction unbound in human plasma; type: ADME, cell-free; how it was run: as §1

SMILES | EC50 ([1]; read-out: EC50) [nM] | %max [2] [%] | further results
O=C(c1nccs1)N1CCCn2nc(COc3ccccc3)cc21 | 257 | 24 | –
CCC(=O)N1CCCn2nc(COc3ccccc3)cc21 | 332 | 48 | –
CC(=O)N1CCCn2nc(COc3cccc(F)c3)cc21 | 266 | 58 | EC50 ([1]; read-out: pEC50 (converted)): 240 nM
O=C(C1CCCC1)N1CCCn2nc(COc3ccccc3)cc21 | 1750 | 41 | –
CC(=O)N1CCCn2nc(CN3CCCc4ccccc43)cc21 | > 10000 | 48 | –
CC(C)(C)C(=O)N1CCCn2nc(COc3ccccc3)cc21 | 882 | 64 | –
O=C(c1ccc(Cl)cc1)N1CCCn2nc(COc3ccccc3)cc21 | 390 | 68 | –
CC(=O)N1CCCn2nc(CNc3ccccc3)cc21 | > 10000 | 20 | –
CC(=O)N1c2cc(COc3ccccc3)nn2CCC1C (stereo not drawn) | 794 | 67 | –
CC(=O)N1CCCn2nc(CSc3ccccc3)cc21 | 3900 | 39 | –
O=C(Cc1ccccc1)N1CCCn2nc(COc3ccccc3)cc21 | 378 | 72 | EC50 ([1]; read-out: pEC50 (converted)): 372 nM
O=C(c1cccc(F)c1)N1CCCn2nc(COc3ccccc3)cc21 | 591 | 61 | –
O=C(c1ccccn1)N1CCCn2nc(COc3ccccc3)cc21 | > 10000 | 44 | –
CC(C)C(=O)N1CCCn2nc(COc3ccccc3)cc21 | 1710 | 59 | –
O=C(c1ccc(F)cc1)N1CCCn2nc(COc3ccccc3)cc21 | 596 | 63 | –
CC(=O)N1CCCn2nc(COc3cc(F)cc(F)c3)cc21 | 1270 | 63 | –
CC(=O)N1CCCn2nc(CS(=O)(=O)c3ccccc3)cc21 | – | < 15 | EC50 ([1]; hek293): Not Active; EC50 ([1]; read-out: pEC50 (converted)): > 31600 nM
CC(=O)N1CCCn2nc(COc3ccccc3F)cc21 | 2370 | 60 | Stability [3]: Stable; Fu [4]: 0.24; Stability [5]: Stable; Stability [6]: Stable; clearance [7]: 103 mL/min/kg; Fu [8]: 0.17
O=C(C1CCC1)N1CCCn2nc(COc3ccccc3)cc21 | 1220 | 41 | –
CC(=O)N1CCCn2nc(CN(C)c3ccccc3)cc21 | 700 | 74 | Fu [4]: 0.35; Fu [8]: 0.46
O=C(C1CC1)N1CCCn2nc(COc3ccccc3)cc21 | 559 | 61 | EC50 ([1]; read-out: pEC50 (converted)): 525 nM

SMILES | EC50 ([1]; read-out: EC50) [nM] | %max [2] [%] | further results
CC(=O)N1CCCc2nc(COc3ccccc3)cn21 | 780 | – | Stability [6]: Unstable
O=C(c1ccncc1)N1CCCn2nc(COc3ccccc3)cc21 | > 10000 | 51 | –
CC(=O)N1CCCn2nc(COc3ccc(F)cc3)cc21 | > 10000 | 56 | –
O=C(c1ccccc1)N1CCCn2nc(COc3ccccc3)cc21 | 610 | 63 | –
CC(=O)N1CCCn2nc(COc3ccncc3)cc21 | – | < 15 | EC50 ([1]; hek293): Not Active; EC50 ([1]; read-out: pEC50 (converted)): > 31600 nM
CC(=O)N1CCCn2nc(COc3cccnc3)cc21 | – | < 15 | EC50 ([1]; hek293): Not Active; EC50 ([1]; read-out: pEC50 (converted)): > 31600 nM
O=C(c1ccco1)N1CCCn2nc(COc3ccccc3)cc21 | – | < 15 | EC50 ([1]; hek293): Not Active; EC50 ([1]; read-out: pEC50 (converted)): > 31600 nM
CC(=O)N1CCCn2nc(COc3ccccc3)c(F)c21 | 3240 | – | –
O=C(c1ccccc1F)N1CCCn2nc(COc3ccccc3)cc21 | 1130 | 62 | –
CC(=O)N1CCCn2nc(CN(C)C3C4CC3C4)cc21 (stereo not drawn) | – | < 15 | EC50 ([1]; hek293): Not Active; EC50 ([1]; read-out: pEC50 (converted)): > 31600 nM
CC(=O)N1CCCc2nc(COc3ccccc3)sc21 | 888 | – | –
CC(=O)N1CCCn2nc(C[S+]([O-])c3ccccc3)cc21 (stereo not drawn) | – | < 15 | EC50 ([1]; hek293): Not Active; EC50 ([1]; read-out: pEC50 (converted)): > 31600 nM
O=C(c1ccno1)N1CCCn2nc(COc3ccccc3)cc21 | 2780 | 22 | –
CC(=O)N1CCCc2nc(COc3ccccc3)oc21 | 1340 | – | Stability [6]: Unstable
CC(=O)N1CCCn2nc(CN3CCc4ccccc43)cc21 | – | < 15 | EC50 ([1]; hek293): Not Active; EC50 ([1]; read-out: pEC50 (converted)): > 31600 nM
CC(=O)N1c2cc(COc3ccccc3)nn2CCC1c1ccccc1 (stereo not drawn) | 5370 | 38 | –
CC(=O)N1CCCn2nc(CN3CCOc4ccccc43)cc21 | 725 | 67 | Fu [4]: 0.43; Fu [8]: 0.35
CC(=O)N1CCCn2nc(COc3ccccc3)nc21 | 3400 | – | –
CC(=O)N1CCCn2nc(COc3cc(F)cc(C#N)c3)cc21 | > 10000 | 39 | –
CC(=O)N1CCCn2cc(COc3ccccc3)nc21 | – | – | EC50 ([1]; hek293): Not Active
